# Experiments:
# [1] = fAUC/MIC in Pseudomonas aeruginosa PAO1 infected Swiss mouse thigh infection model assessed as 1-log10 kill after 24 hrs; assay type: functional
# Outline: (§1)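 Unbound single-dose profiles superimposed to give 24-h fAUC (trapezoidal) per regimen, divided by MIC; log10 CFU per thigh or lung at 24 h fitted to inhibitory sigmoid Emax model by nonlinear least squares; fAUC/MIC for stasis (24-h count equal to treatment-start count) and 1-, 2-, 3-log10 kill derived from fitted parameters.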
# [2] = fAUC/MIC in Pseudomonas aeruginosa ATCC 27853 infected Swiss mouse lung infection model assessed as 1-log10 kill after 24 hrs; assay type: functional; outline: as §1
# [3] = fAUC/MIC in Pseudomonas aeruginosa ATCC 27853 infected Swiss mouse thigh infection model assessed as induction of static antimicrobial effect after 24 hrs; assay type: functional; outline: as §1
# [4] = fAUC/MIC in Pseudomonas aeruginosa PAO1 infected Swiss mouse thigh infection model assessed as 2-log10 kill after 24 hrs; assay type: functional
# [5] = tested on: Pseudomonas aeruginosa; experiment: Antimicrobial activity against Pseudomonas aeruginosa PAO1 in neutropenic Swiss mouse lung infection model assessed as bacterial load in mouse thigh at 40 mg/kg, sc after 24 hrs; assay type: functional, organism-based; design: dose 40 mg/kg
# Outline: (§2)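 Neutropenic lung-infected Swiss mice; colistin (sulfate) s.c. from 2 h post-inoculation, 5–40 mg/kg per dose every 6, 8, 12 or 24 h. Killed 24 h after treatment start; lungs homogenized in saline and plated; log10 CFU/lung (limit 220 CFU); change versus 2 h burden.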
# [6] = tested on: Pseudomonas aeruginosa; experiment: Antimicrobial activity against Pseudomonas aeruginosa ATCC 27853 infected in neutropenic Swiss mouse lung infection model assessed as reduction in bacterial burden relative to control; assay type: functional, organism-based; outline: as §2
# [7] = fAUC/MIC in Pseudomonas aeruginosa isolate 19056 infected Swiss mouse thigh infection model assessed as induction of static antimicrobial effect after 24 hrs; assay type: functional
# [8] = fAUC/MIC in Pseudomonas aeruginosa isolate 19056 infected Swiss mouse thigh infection model after assessed as 3-log10 kill after 24 hrs; assay type: functional
# [9] = fAUC/MIC in Pseudomonas aeruginosa isolate 19056 infected Swiss mouse thigh infection model after assessed as 1-log10 kill 24 hrs; assay type: functional
# [10] = fAUC/MIC in Pseudomonas aeruginosa isolate 19056 infected Swiss mouse lung infection model assessed as 3-log10 kill after 24 hrs; assay type: functional
# [11] = tested on: Pseudomonas aeruginosa; experiment: Antimicrobial activity against Pseudomonas aeruginosa isolate 19056 infected in neutropenic Swiss mouse lung infection model assessed as reduction in bacterial burden relative to control; assay type: functional, organism-based; outline: as §2
# [12] = fAUC/MIC in Pseudomonas aeruginosa PAO1 infected Swiss mouse thigh infection model assessed as 3-log10 kill after 24 hrs; assay type: functional
# [13] = fAUC/MIC in Pseudomonas aeruginosa ATCC 27853 infected Swiss mouse lung infection model assessed as induction of static antimicrobial effect after 24 hrs; assay type: functional; outline: as §1
# [14] = tested on: Pseudomonas aeruginosa; experiment: Antimicrobial activity against Pseudomonas aeruginosa isolate 19056 in neutropenic Swiss mouse thigh infection model assessed as bacterial load in mouse thigh at 40 mg/kg, sc after 24 hrs; assay type: functional, organism-based; design: dose 40 mg/kg
# Outline: (§3)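 Neutropenic thigh-infected Swiss mice; colistin (sulfate) s.c. started 2 h after inoculation, 5–40 mg/kg per dose every 3, 6, 8, 12 or 24 h (5–160 mg/kg/day), two mice per regimen. Killed 24 h after treatment start; each thigh homogenized and plated on nutrient agar; log10 CFU/thigh, lower count limit 100 CFU; change versus 2 h burden.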
# [15] = fAUC/MIC in Pseudomonas aeruginosa ATCC 27853 infected Swiss mouse thigh infection model assessed as 3-log10 kill after 24 hrs; assay type: functional; outline: as §1
# [16] = fAUC/MIC in Pseudomonas aeruginosa ATCC 27853 infected Swiss mouse lung infection model assessed as 2-log10 kill after 24 hrs; assay type: functional; outline: as §1
# [17] = tested on: Pseudomonas aeruginosa; experiment: Antimicrobial activity against Pseudomonas aeruginosa PAO1 in neutropenic Swiss mouse lung infection model assessed as bacterial load in mouse thigh after 2 hrs; assay type: functional, organism-based; settings: Thigh muscle
# [18] = tested on: Pseudomonas aeruginosa; experiment: Antimicrobial activity against Pseudomonas aeruginosa PAO1 infected in neutropenic Swiss mouse lung infection model assessed as reduction in bacterial burden relative to control; assay type: functional, organism-based; outline: as §2
# [19] = tested on: Pseudomonas aeruginosa; experiment: Antimicrobial activity against Pseudomonas aeruginosa PAO1 by broth microdilution method; assay type: functional, organism-based
# Outline: (§4)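 Colistin (sulfate) MIC by broth microdilution; strains stored in tryptone soy broth with 20% glycerol at −80°C and subcultured overnight on horse blood agar at 37°C before use.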
# [20] = fAUC/MIC in Pseudomonas aeruginosa PAO1 infected Swiss mouse lung infection model assessed as induction of static antimicrobial effect after 24 hrs; assay type: functional; outline: as §1
# [21] = tested on: Pseudomonas aeruginosa; experiment: Antimicrobial activity against Pseudomonas aeruginosa ATCC 27853 by broth microdilution method; assay type: functional, organism-based; outline: as §4
# [22] = tested on: Pseudomonas aeruginosa; experiment: Antimicrobial activity against Pseudomonas aeruginosa ATCC 27853 infected in neutropenic Swiss mouse thigh infection model assessed as reduction in bacterial burden relative to control; assay type: functional, organism-based; settings: Thigh muscle; outline: as §3
# [23] = fAUC/MIC in Pseudomonas aeruginosa isolate 19056 infected Swiss mouse lung infection model assessed as 2-log10 kill after 24 hrs; assay type: functional
# [24] = fAUC/MIC in Pseudomonas aeruginosa PAO1 infected Swiss mouse lung infection model assessed as 2-log10 kill after 24 hrs; assay type: functional; outline: as §1
# [25] = tested on: Pseudomonas aeruginosa; experiment: Antimicrobial activity against Pseudomonas aeruginosa PAO1 in neutropenic Swiss mouse thigh infection model assessed as bacterial load in mouse thigh after 2 hrs; assay type: functional, organism-based; settings: Thigh muscle
# Outline: (§5)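 Thigh model: female Swiss mice (22–26 g) made neutropenic with cyclophosphamide i.p. (150 mg/kg day −4, 100 mg/kg day −1). Under isoflurane, ~10^7 CFU/ml early-log suspension injected i.m. (50 µl per posterior thigh). Untreated controls killed 2 h post-inoculation; thighs homogenized in saline, filtered, serially diluted, plated on nutrient agar, counted after 24 h at 37°C; log10 CFU/thigh.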
# [26] = fAUC/MIC in Pseudomonas aeruginosa PAO1 infected Swiss mouse lung infection model assessed as 3-log10 kill after 24 hrs; assay type: functional; outline: as §1
# [27] = fAUC/MIC in Pseudomonas aeruginosa isolate 19056 infected Swiss mouse thigh infection model after assessed as 2-log10 kill after 24 hrs; assay type: functional
# [28] = tested on: Pseudomonas aeruginosa; experiment: Antimicrobial activity against Pseudomonas aeruginosa isolate 19056 infected in neutropenic Swiss mouse thigh infection model assessed as reduction in bacterial burden relative to control; assay type: functional, organism-based; settings: Thigh muscle; outline: as §3
# [29] = fAUC/MIC in Pseudomonas aeruginosa PAO1 infected Swiss mouse lung infection model assessed as 1-log10 kill after 24 hrs; assay type: functional; outline: as §1
# [30] = tested on: Pseudomonas aeruginosa; experiment: Antimicrobial activity against Pseudomonas aeruginosa ATCC 27853 in neutropenic Swiss mouse thigh infection model assessed as bacterial load in mouse thigh after 2 hrs; assay type: functional, organism-based; settings: Thigh muscle; outline: as §5
# [31] = tested on: Pseudomonas aeruginosa; experiment: Antimicrobial activity against Pseudomonas aeruginosa isolate 19056 in neutropenic Swiss mouse thigh infection model assessed as bacterial load in mouse thigh after 2 hrs; assay type: functional, organism-based; settings: Thigh muscle; outline: as §5
# [32] = fAUC/MIC in Pseudomonas aeruginosa ATCC 27853 infected Swiss mouse thigh infection model assessed as 2-log10 kill after 24 hrs; assay type: functional; outline: as §1
# [33] = fAUC/MIC in Pseudomonas aeruginosa isolate 19056 infected Swiss mouse lung infection model assessed as 1-log10 kill after 24 hrs; assay type: functional
# [34] = fAUC/MIC in Pseudomonas aeruginosa PAO1 infected Swiss mouse thigh infection model assessed as induction of static antimicrobial effect after 24 hrs; assay type: functional
# [35] = tested on: Pseudomonas aeruginosa; experiment: Antimicrobial activity against Pseudomonas aeruginosa isolate 19056 by broth microdilution method; assay type: functional, organism-based; outline: as §4
# [36] = tested on: Pseudomonas aeruginosa; experiment: Antimicrobial activity against Pseudomonas aeruginosa ATCC 27853 in neutropenic Swiss mouse lung infection model assessed as bacterial load in mouse thigh after 2 hrs; assay type: functional, organism-based; settings: Thigh muscle
# [37] = tested on: Pseudomonas aeruginosa; experiment: Antimicrobial activity against Pseudomonas aeruginosa PAO1 infected in neutropenic Swiss mouse thigh infection model assessed as reduction in bacterial burden relative to control; assay type: functional, organism-based; settings: Thigh muscle; outline: as §3
# [38] = fAUC/MIC in Pseudomonas aeruginosa ATCC 27853 infected Swiss mouse thigh infection model assessed as 1-log10 kill after 24 hrs; assay type: functional; outline: as §1
# [39] = tested on: Pseudomonas aeruginosa; experiment: Antimicrobial activity against Pseudomonas aeruginosa PAO1 in neutropenic Swiss mouse thigh infection model assessed as bacterial load in mouse thigh at 40 mg/kg, sc after 24 hrs; assay type: functional, organism-based; design: dose 40 mg/kg; outline: as §3
# [40] = fAUC/MIC in Pseudomonas aeruginosa ATCC 27853 infected Swiss mouse lung infection model assessed as 3-log10 kill after 24 hrs; assay type: functional; outline: as §1
# [41] = fAUC/MIC in Pseudomonas aeruginosa isolate 19056 infected Swiss mouse lung infection model assessed as induction of static antimicrobial effect after 24 hrs; assay type: functional
# [42] = tested on: Pseudomonas aeruginosa; experiment: Antimicrobial activity against Pseudomonas aeruginosa isolate 19056 in neutropenic Swiss mouse lung infection model assessed as bacterial load in mouse thigh after 2 hrs; assay type: functional, organism-based
# Outline: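 Lung model: neutropenic Swiss mice under isoflurane given 50 µl of ~10^8 CFU/ml early-log suspension intranasally in ~10 µl portions, then held head-up 1 min. Untreated controls killed 2 h post-inoculation; lungs homogenized in 2 ml saline, viable counts by dilution plating on nutrient agar; lower limit 220 CFU/lung.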
# [43] = tested on: Pseudomonas aeruginosa; experiment: Antimicrobial activity against Pseudomonas aeruginosa ATCC 27853 in neutropenic Swiss mouse lung infection model assessed as bacterial load in mouse thigh at 40 mg/kg, sc after 24 hrs; assay type: functional, organism-based; design: dose 40 mg/kg; outline: as §2
# [44] = tested on: Pseudomonas aeruginosa; experiment: Antimicrobial activity against Pseudomonas aeruginosa ATCC 27853 in neutropenic Swiss mouse thigh infection model assessed as bacterial load in mouse thigh at 40 mg/kg, sc after 24 hrs; assay type: functional, organism-based; design: dose 40 mg/kg; outline: as §3
sequence,measurement,setting,value
COLISTIMETHATE SODIUM,fAUC/MIC,[1],22.8
same,fAUC/MIC,[2],15.6
same,fAUC/MIC,[3],17.3
same,fAUC/MIC,[4],36.1
same,log10cfu,[5],3.09
same,Emax (log10 CFU/organ),[6],7.58
same,fAUC/MIC,[7],8.34
same,fAUC/MIC,[8],53.3
same,fAUC/MIC,[9],15.6
same,fAUC/MIC,[10],141
same,Emax (log10 CFU/organ),[11],6.86
same,fAUC/MIC,[12],66.7
same,fAUC/MIC,[13],6.43
same,log10cfu,[14],3.69
same,fAUC/MIC,[15],55.1
same,fAUC/MIC,[16],37.9
same,log10cfu,[17],6.92
same,Emax (log10 CFU/organ),[18],7.36
same,MIC,[19],1 µg/mL
same,fAUC/MIC,[20],5.42
same,MIC,[21],1 µg/mL
same,Emax (log10 CFU/organ),[22],6.29
same,fAUC/MIC,[23],36.9
same,fAUC/MIC,[24],45.9
same,log10cfu,[25],6.35
same,fAUC/MIC,[26],135
same,fAUC/MIC,[27],27.6
same,Emax (log10 CFU/organ),[28],6.23
same,fAUC/MIC,[29],16.7
same,log10cfu,[30],6.14
same,log10cfu,[31],6.26
same,fAUC/MIC,[32],31.2
same,fAUC/MIC,[33],12.2
same,fAUC/MIC,[34],14.4
same,MIC,[35],0.5 µg/mL
same,log10cfu,[36],6.64
same,Emax (log10 CFU/organ),[37],5.97
same,fAUC/MIC,[38],22.7
same,log10cfu,[39],4.01
same,fAUC/MIC,[40],105
same,fAUC/MIC,[41],4.07
same,log10cfu,[42],6.43
same,log10cfu,[43],3.58
same,log10cfu,[44],3.17

# From ChEMBL document CHEMBL1240382, “Elucidation of the pharmacokinetic/pharmacodynamic determinant of colistin activity against Pseudomonas aeruginosa in murine thigh and lung infection models” (Antimicrob Agents Chemother, 2010)
